Measured values as given in ChEMBL document CHEMBL1126686 (J Med Chem, 1993).

Key:
Phosphodiesterase 3 [1] = target: T1, Phosphodiesterase 3 (Homo sapiens, UniProt Q14432+Q13370); assay: Percentage inhibition against PDE-III (phosphodiesterase III) in guinea pig ventricle at 10 uM; type: protein assay; details: Cavia porcellus, target entry is the homologue from another species
Phosphodiesterase 4 [2] = target: T2, Phosphodiesterase 4 (Homo sapiens, UniProt P27815+Q08499+Q07343+Q08493); assay: In vitro inhibition of PDE-IV isolated from guinea pig ventricle.; type: protein assay, Cavia porcellus; details: target entry is the homologue from another species
Procedure, shortened: (§1)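 PDE III and PDE IV were each prepared from guinea pig ventricle by anion-exchange chromatography. Activity was measured by the boronate column method with 1 μM cAMP as substrate.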

Phosphodiesterase 4 [3] = target: T2, Phosphodiesterase 4; assay: In vitro inhibition of PDE-IV isolated from guinea pig ventricle at 10 uM.; type: protein assay; details: Cavia porcellus, target entry is the homologue from another species
[4] = target: cGMP-specific 3',5'-cyclic phosphodiesterase (Homo sapiens) (UniProt O76074); assay: In vitro inhibition of PDE-V isolated from porcine pulmonary artery at 10 uM.; details: Sus scrofa, target entry is the homologue from another species
Phosphodiesterase 4 [5] = target: T2, Phosphodiesterase 4; assay: In vitro inhibition of PDE-IV isolated from guinea pig ventricle; Not determined.; type: protein assay; details: Cavia porcellus; target entry is the homologue from another species; concentration not given here; procedure, shortened: as §1
Phosphodiesterase 3 [6] = target: T1, Phosphodiesterase 3; assay: Effective dose against PDE-III for increase in contractility following administration to anaesthetised dogs; details: Canis lupus familiaris; target entry is the homologue from another species
[7] = system: cGMP-specific 3',5'-cyclic phosphodiesterase (Sus scrofa); assay: In vitro inhibition of PDE-V isolated from porcine pulmonary artery at 100 uM.
Phosphodiesterase 4 [8] = target: T2, Phosphodiesterase 4; assay: In vitro inhibition of PDE-IV isolated from guinea pig ventricle at 100 uM.; type: protein assay; details: Cavia porcellus, target entry is the homologue from another species
Phosphodiesterase 3 [9] = target: T1, Phosphodiesterase 3; assay: Inhibition of PDE 3 (phosphodiesterase III) from guinea pig ventricle; type: protein assay, Cavia porcellus; details: target entry is the homologue from another species; procedure, shortened: as §1
Phosphodiesterase 3 [10] = target: T1, Phosphodiesterase 3; assay: Percent inhibition of PDE 3 (phosphodiesterase III) from guinea pig ventricle at 10 uM (or 100 uM); type: protein assay; details: Cavia porcellus, target entry is the homologue from another species
Phosphodiesterase 3 [11] = target: T1, Phosphodiesterase 3; assay: Relative positive inotropic activity (ED50) and PDE 3 inhibition (IC50); type: protein assay; details: Cavia porcellus

| SMILES | inhibition (Phosphodiesterase 3 [1]) [%] | IC50 (Phosphodiesterase 4 [2]) [µM] | inhibition (Phosphodiesterase 4 [3]) [%] | other results |
| --- | --- | --- | --- | --- |
| c1c[nH]c2nc(-c3ccccc3OC3CCCC3)nc-2c1 | 12 | 19 | – | – |
| CC(=O)Oc1ccccc1-c1nc2ccc[nH]c-2n1 | 2 | – | 0 | – |
| CCCOc1ccccc1-c1nc2ccc[nH]c-2n1 | 0 | 11 | – | – |
| c1ccc(COc2ccccc2-c2nc3ccc[nH]c-3n2)cc1 | 0 | 8 | – | – |
| Oc1ccccc1-c1nc2ccc[nH]c-2n1 | 15 | – | 0 | – |
| CCCCOc1ccccc1-c1nc2ccc[nH]c-2n1 | 0 | 6 | – | – |
| CC(C)(C)Oc1ccccc1-c1nc2ccc[nH]c-2n1 | 0 | – | 0 | inhibition [4]: 29% |
| COc1ccccc1-c1nc2ccc[nH]c-2n1 | 13 | – | – | inhibition (Phosphodiesterase 4 [5]): 1% |
| O=[N+]([O-])c1ccccc1-c1nc2ccc[nH]c-2n1 | 0 | – | 4 | inhibition [4]: 13% |
| CCCOc1ccccc1-c1nc2[nH]nnc2c(=O)[nH]1 | 14 | – | 13 | – |
| CNCCCOc1ccccc1-c1nc2ccc[nH]c-2n1 | 0 | – | 5 | inhibition [4]: 12% |
| CCOc1ccccc1-c1nc2ccc[nH]c-2n1 | 15 | – | 23 | – |
| CCCCCOc1ccccc1-c1nc2ccc[nH]c-2n1 | 0 | 6 | – | – |
| O=C1CCC(c2ccc(-n3ccnc3)cc2)=NN1 | – | – | – | ED50 (Phosphodiesterase 3 [6]): 0.05 mg/kg |
| CC(C)COc1ccccc1-c1nc2ccc[nH]c-2n1 | – | 3 | – | – |
| CN(C)CCCOc1ccccc1-c1nc2ccc[nH]c-2n1 | 8 | – | 7 | inhibition [7]: 47% |
| OCCOc1ccccc1-c1nc2ccc[nH]c-2n1 | 2 | – | 14 | – |
| OCCCOc1ccccc1-c1nc2ccc[nH]c-2n1 | 0 | – | 30 | – |
| COc1ccccc1-c1nc2cc[nH]cc-2n1 | 6 | – | 20 | – |
| c1c[nH]c2nc(-c3ccccc3OCC3CC3)nc-2c1 | 15 | 37 | – | – |
| Cc1[nH]c(=O)c(C#N)cc1-c1ccncc1 | – | – | – | ED50 (Phosphodiesterase 3 [6]): 0.037 mg/kg |
| CCCCCOc1ccccc1-c1nc2cc[nH]cc-2n1 | 20 | – | 50 | – |
| CCCNc1ccccc1-c1nc2ccc[nH]c-2n1 | 0 | – | 11 | – |
| ClCCCOc1ccccc1-c1nc2ccc[nH]c-2n1 | 7 | 9 | – | – |
| COc1cc([S+](C)[O-])ccc1-c1nc2cnccc2[nH]1 (stereo not given) [ISOMAZOLE] | – | – | – | inhibition (Phosphodiesterase 4 [8]): 2%; ED50 (Phosphodiesterase 3 [6]): 0.03 mg/kg; IC50 (Phosphodiesterase 3 [9]): 42 µM; inhibition (Phosphodiesterase 3 [10]): 23%; Ratio (Phosphodiesterase 3 [11]): 1.4 |
| COc1cc([S+](C)[O-])ccc1-c1nc2cccnc2[nH]1 (stereo not given) | – | – | – | ED50 (Phosphodiesterase 3 [6]): 0.3 mg/kg; inhibition (Phosphodiesterase 3 [10]): 2% |
| CCCCCCOc1ccccc1-c1nc2ccc[nH]c-2n1 | 0 | 16 | – | – |
| CCCOc1ccccc1-c1cn2cccnc2n1 | 2 | – | 16 | – |
| CC1(C)C(=O)Nc2ccc(C3=NNC(=O)CC3)cc21 [INDOLIDAN] | – | – | – | ED50 (Phosphodiesterase 3 [6]): 0.007 mg/kg; IC50 (Phosphodiesterase 3 [9]): 0.08 µM; Ratio (Phosphodiesterase 3 [11]): 0.01 |
| CCCSc1ccccc1-c1nc2ccc[nH]c-2n1 | 0 | – | 21 | – |
